Results gathered from unrelated publications.
Compare with care: the assays were run in different laboratories.
Target: Receptor tyrosine-protein kinase erbB-4 (ERBB4, Homo sapiens, UniProt Q15303)

| Structure (SMILES) | read-out | mode | technique | concentration | quantity | value |
| --- | --- | --- | --- | --- | --- | --- |
| Cc1ccc(C(=O)NCc2ccsc2)cc1C#Cc1cn(C(C)C)c2ncnc(N)c12 | enzyme activity | inhibitor |  | 1 µM | activity vs control | 52% |
| Oc1cccc(-c2nc(N3CCOCC3)c3oc4ncccc4c3n2)c1 | enzyme activity | inhibitor |  | 10 µM | remaining activity | 114% |
| CS(=O)(=O)CCNCc1ccc(-c2ccc3ncnc(Nc4ccc(OCc5cccc(F)c5)c(Cl)c4)c3c2)o1 | cell-free assay |  |  | 0.5 µM | remaining signal | 11.2% |
| CC(C)(O)[C@H]1CC[C@H](Nc2ccc3ncc(-c4cccc(C(F)(F)F)c4)n3n2)CC1 | enzyme activity | inhibitor |  | 1 µM | remaining activity | 92.6% |
| CN(C(=O)c1ccccc1)c1cc(N(C)c2ccc3c(c2)CCc2ccc(C(=O)NCCN4CCOCC4)cc2C3=O)ccc1F | cell-free assay |  | competition with immobilised ligand | 1 µM | remaining binding | 90% |
| Cc1ccc(NC(=O)c2ccc(C)c(C(F)(F)F)c2)cc1C#Cc1nn(C2CCC(O)CC2)c2ncnc(N)c12 (stereo not drawn) | cell-free assay |  |  | 10 µM | remaining signal | -3% |
| CCCOc1ccc(OC)c(F)c1C(=O)c1ccc(C(=O)N[C@@H]2CNC[C@H]2NC(=O)c2ccc3[nH]ncc3c2)cc1 | enzyme activity | inhibitor |  | 10 µM | remaining activity | 92% |
| COc1cc2ncnc(Nc3ccc(Oc4ccccc4)c(C)c3C)c2cc1OC | enzyme activity | inhibitor |  | 1 µM | inhibition | 89% |
| CN1CC(Oc2cnc(C#N)cc2-c2ccn3nc(NC(=O)C4CC4)cc3c2)C1 | enzyme activity | inhibitor |  | 1 µM | inhibition | -2% |
| COc1cc(Nc2cnc(C#N)c(O[C@H](C)CN(C)C)n2)ncc1-c1cnn(C)c1 | enzyme activity | inhibitor | radiometric | 1 µM | remaining activity | 101% |
| CC/C(=N\NC(=O)NCc1cccc(O)c1)c1ccc(O)c(C)c1O | enzyme activity | inhibitor |  | 0.1 µM | inhibition | 9.9% |
| O=C1NC(=O)c2cc(Nc3ccc(F)cc3)c(Nc3ccc(F)cc3)cc21 | cell-free assay |  |  | 0.5 µM | remaining signal | 99.4% |
| CC(=O)c1c(NS(C)(=O)=O)c2cc(-c3ccc(Cl)cc3)c(-c3ccc(Cl)cc3Cl)nc2n(C)c1=O | cell-free assay |  | competition with immobilised ligand | 1 µM | remaining binding | 100% |
| Cc1cnc(NC2CCOCC2)nc1-n1cnc(C(=O)NC(CN)c2cc(F)cc(Cl)c2)c1 (stereo not drawn) | enzyme activity | inhibitor | radiometric | 1 µM | remaining activity | 108% |
| Cc1ccc(Nc2nccc(N(C)c3ccc4c(C)n(C)nc4c3)n2)cc1S(N)(=O)=O | enzyme activity | inhibitor |  | 10 µM | inhibition | 36% |
| Cc1cc(C)c(-n2ccn3nc(-c4cccnc4)cc23)cc1NC(=O)c1cc(C#N)cc(S(F)(F)(F)(F)F)c1 | cell-free assay |  | competition with immobilised ligand | 0.1 µM | remaining binding | 96.3% |
| Cc1cc(NC(=O)c2cccc3cc(-c4cccc5[nH]nc(N)c45)ccc23)ccc1F | enzyme activity | inhibitor |  | 0.1 µM | activity vs control | 102% |
| Cc1nc(N2CC[C@@H](O)C2)ncc1-c1cc(C(F)(F)F)cc2[nH]ncc12 | binding |  | competition with immobilised ligand | 1 µM | remaining binding | 87% |
| CCN(CC)c1ccc(C2=NNC(=O)CC2C)cc1[N+](=O)[O-] (stereo not drawn) | enzyme activity | inhibitor |  | 10 µM | remaining activity | 94% |
| NS(=O)(=O)c1cc(NC(=O)C2(c3ccccc3Cl)CC2)ccc1Oc1cccc(Cl)c1 | cell-free assay |  | competition with immobilised ligand | 1 µM | remaining binding | 75% |
| Cc1ccc(NC(=O)c2ccc(CN3CCN(C)CC3)cc2)cc1Nc1nc(-c2cccnc2)cs1 | cell-free assay |  |  | 0.5 µM | remaining signal | 93.5% |
| CCCOc1ccc([C@@H]2[C@@H](C(=O)O)[C@H](c3ccc4c(c3)OCO4)CN2CC(=O)Nc2c(CC)cccc2CC)cc1 | cell-free assay |  | competition with immobilised ligand | 1 µM | remaining binding | 100% |
| CC(C)(C)c1nc(-c2cccc(NS(=O)(=O)c3c(F)cccc3F)c2F)c(-c2ccnc(N)n2)s1 | enzyme activity | inhibitor | radiometric | 1 µM | remaining activity | 91% |
| CNCc1ccccc1-c1csc([C@H](C)Nc2nc(C)nc3cc(OC)c(OC)cc23)c1 | cell-free assay |  | competition with immobilised ligand | 1 µM | remaining binding | 100% |
| O=C(Nc1nccs1)C(c1cc(F)ccc1O)N1Cc2ccccc2C1=O (stereo not drawn) | enzyme activity | inhibitor |  | 1 µM | inhibition | 16% |
| O=C1Nc2ccc(Cl)cc2C1=Cc1cc(Cl)c(O)c(Cl)c1 | cell-free assay |  |  | 0.5 µM | remaining signal | 94.2% |
| CN(C)C(=O)Cn1cc(-c2nc([C@@](C)(c3ccc(-c4cnc(N)nc4)cc3)C3CC3)no2)cn1 | cell-free assay |  | competition with immobilised ligand | 1 µM | remaining binding | 100% |
